# Data from publication PMC6030940 (International Journal of Nanomedicine, 2018).
# “Also recorded” adds a separate entry of the source.
# Assays:
# Pgp [1] = target: T1, Pgp (Homo sapiens, UniProt P08183); experiment: Cellular uptake of Rhodamine123 by MDCK-MDR1 cells; assay type: cell-based; settings: 37°C, 90 min, Figure 2
# [2] = no reference given; cited from earlier work
# Pgp [3] = target: T1, Pgp; experiment: Cellular uptake of BBR in MDCK-MDR1 cells; assay type: cell-based; settings: BS20 8.1 µM, BBR 100 µM, 37°C, 90 min
# [4] = system: Pgp protein expression in MDCK-MDR1 cells; experiment: Cellular Pgp protein expression, Western blotting; assay type: cell-based; settings: BS20 5 or 10 µM, 3 h and 24 h
# [5] = system: Pgp mRNA expression in MDCK-MDR1 cells; experiment: Pgp mRNA expression, real-time quantitative PCR; assay type: cell-based; settings: normalized to GAPDH
# How it was run: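 MDCK-MDR1 cells (DMEM, 10% FBS, 37°C, 5% CO2) were exposed to the test surfactant for 3 or 24 h. Total RNA was kit-extracted and reverse-transcribed with gDNA eraser. qPCR ran 95°C 30 s, then 40 cycles of 95°C 5 s and 60°C 30 s, followed by melt-curve analysis. Pgp expression was normalised to GAPDH by the 2−ΔΔCq method.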
# [6] = system: intracellular ATP in MDCK-MDR1 cells; experiment: Intracellular ATP level, ATPlite luminescence assay; assay type: cell-based, canine; settings: BS20 5 or 10 µM
# How it was run: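 MDCK-MDR1 cells were seeded at 1 × 10^4 cells/well, left to adhere overnight, then exposed to the test surfactant at 5 or 10 μM for 3 or 24 h. Cells were lysed by three freeze-thaw cycles in lysis reagent. Substrate reagent was added and plates rocked 10 min at room temperature. ATPlite luminescence was read on a plate reader.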
# [7] = Morphology and size by scanning electron microscopy; assay type: physicochemical; settings: SEM images
# How it was run: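 Samples were fixed on SEM stubs with double-sided adhesive tape and coated with Au. They were imaged by scanning electron microscopy at 15 kV acceleration voltage.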
# human Pgp membrane = human Pgp membrane (Homo sapiens, UniProt P08183); experiment: Pgp ATPase activity, Pgp-Glo assay system; settings: 37°C, 120 min
# human Pgp membrane, sequence (P08183 whole entry): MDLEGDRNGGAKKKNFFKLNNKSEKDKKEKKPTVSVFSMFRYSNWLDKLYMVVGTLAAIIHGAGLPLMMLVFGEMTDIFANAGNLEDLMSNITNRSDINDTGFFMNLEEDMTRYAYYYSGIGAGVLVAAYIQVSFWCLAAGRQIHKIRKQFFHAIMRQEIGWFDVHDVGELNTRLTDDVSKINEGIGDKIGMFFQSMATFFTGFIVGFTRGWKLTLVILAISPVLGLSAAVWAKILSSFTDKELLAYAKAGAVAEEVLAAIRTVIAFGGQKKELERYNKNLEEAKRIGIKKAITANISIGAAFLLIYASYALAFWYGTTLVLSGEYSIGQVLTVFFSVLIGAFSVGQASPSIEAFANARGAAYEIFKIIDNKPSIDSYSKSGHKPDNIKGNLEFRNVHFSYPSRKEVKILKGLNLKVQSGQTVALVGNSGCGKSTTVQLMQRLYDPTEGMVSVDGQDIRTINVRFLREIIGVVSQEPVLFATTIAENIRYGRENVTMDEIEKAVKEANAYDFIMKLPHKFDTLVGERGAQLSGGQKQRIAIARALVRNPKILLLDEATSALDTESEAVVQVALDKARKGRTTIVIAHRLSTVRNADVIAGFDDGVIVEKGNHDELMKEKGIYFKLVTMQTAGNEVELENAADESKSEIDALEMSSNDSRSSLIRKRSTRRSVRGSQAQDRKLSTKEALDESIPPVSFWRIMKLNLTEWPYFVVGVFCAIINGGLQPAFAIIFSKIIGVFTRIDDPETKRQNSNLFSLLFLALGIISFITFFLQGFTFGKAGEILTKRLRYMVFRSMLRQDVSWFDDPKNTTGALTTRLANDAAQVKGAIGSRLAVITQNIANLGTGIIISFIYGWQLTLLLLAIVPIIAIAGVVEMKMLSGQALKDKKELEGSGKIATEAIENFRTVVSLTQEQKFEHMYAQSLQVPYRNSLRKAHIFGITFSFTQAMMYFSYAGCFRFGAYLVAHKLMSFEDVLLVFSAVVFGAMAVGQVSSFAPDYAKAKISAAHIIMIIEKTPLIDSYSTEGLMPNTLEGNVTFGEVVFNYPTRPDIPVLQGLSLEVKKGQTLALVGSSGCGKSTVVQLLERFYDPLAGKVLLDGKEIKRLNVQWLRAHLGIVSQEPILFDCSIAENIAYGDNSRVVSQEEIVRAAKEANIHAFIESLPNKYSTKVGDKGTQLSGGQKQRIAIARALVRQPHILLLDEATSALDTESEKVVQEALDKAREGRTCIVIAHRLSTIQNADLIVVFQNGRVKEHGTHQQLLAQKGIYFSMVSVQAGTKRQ
# [8] = system: Pgp expression in kidney cancer cells; settings: 5 ng/mL, 72 h; cited from earlier work
# Caco-2 monolayer = settings: previous study; cited from earlier work
# Pgp mRNA in T84 cells = settings: 10 µM, 72 h; cited from earlier work
# [9] = has been reported; cited from earlier work
# MDCK-MDR1 cell monolayer = experiment: Bidirectional transport across MDCK-MDR1 cell monolayer; settings: BBR in the presence of 10 µM verapamil
# P-gp (MDR1) = experiment: as above; settings: dog, MDCK-MDR1, pH 7.4
# Pgp [10] = experiment: as above; settings: dog, MDCK-MDR1, pH 7.4
# T1 sequence (P08183 whole entry): as above
compound,measurement,setting,value
D-α-Tocopherol polyethylene glycol 1000 succinate [TPGS],effect on intracellular accumulation of Rho123,Pgp [1],most powerful nonionic surfactant with the function of Pgp inhibition
same,critical micelle concentration,[2],0.02 mM
polyoxyethylene (20) stearyl ether [BS20],increase of cellular uptake of BBR vs BBR group,Pgp [3],4.1 fold
same,effect on intracellular accumulation of Rho123,Pgp [1],presented the most potency on increasing the intracellular accumulation of Rho123
same,Pgp protein expression,[4],no significant changes in Pgp protein expression
same,Pgp mRNA expression,"[5]; BS20 5 µM, 3 h",0.9 fold
same,Pgp mRNA expression,"[5]; BS20 5 µM, 24 h",2.3 fold
same,Pgp mRNA expression,"[5]; BS20 10 µM, 3 h",1.4 fold
same,Pgp mRNA expression,"[5]; BS20 10 µM, 24 h",3.8 fold
same,activity of intracellular ATP,[6]; 3 h,dose-dependently inhibited; also recorded: inhibited the activity of intracellular ATP
same,activity of intracellular ATP,[6]; 24 h,reversed to normal level
same,size by SEM,[7],> 5 µm
same,critical micelle concentration,[2],0.006 mM
same,stimulation of Pgp-ATPase activity vs normal control (basal level),human Pgp membrane; BS20 5 µM,3.5 fold
same,stimulation of Pgp-ATPase activity vs normal control (basal level),human Pgp membrane; BS20 10 µM,4.5 fold
C/C=C1\NC(=O)[C@H]2CSSCC/C=C/[C@H](CC(=O)N[C@H](C(C)C)C(=O)N2)OC(=O)[C@H](C(C)C)NC1=O [depsipeptide],increased expression levels of Pgp,[8],6.3 fold
polyoxyethylene (23) lauryl ether [Brij-35],permeation of bis(12)-hupyridone through Caco-2 monolayer,Caco-2 monolayer,significantly increase the permeation
CC(C)CN(C[C@@H](O)[C@H](Cc1ccccc1)NC(=O)O[C@H]1CCOC1)S(=O)(=O)c1ccc(N)cc1 [amprenavir],increase of mRNA levels of Pgp,Pgp mRNA in T84 cells,5.1 fold
C=C[C@H]1C[N@@]2CC[C@H]1C[C@@H]2[C@@H](O)c1ccnc2ccc(OC)cc12 [quinidine],increase of mRNA levels of Pgp,Pgp mRNA in T84 cells,3.8 fold
"COc1ccc2cc3[n+](cc2c1OC)CCc1cc2c(cc1-3)OCO2 [BBR, Berberine]",size by SEM,[7],1–2 µm
same,oral bioavailability,[9],< 1%
same,absorptive quotient (AQ),MDCK-MDR1 cell monolayer,0.344
same,secretory quotient (SQ),MDCK-MDR1 cell monolayer,1.16
same,"efflux ratio at 120 min, 10 µM",P-gp (MDR1),7.12
same,"Papp A→B at 120 min, 10 µM",Pgp [10],0.4 ± 0.01 ×10⁻⁶ cm/s
same,"Papp B→A at 120 min, 10 µM",Pgp [10],2.85 ± 0.04 ×10⁻⁶ cm/s
